Measurements collected from several papers.
Compare with care: the assays were run in different laboratories.
Target: Glycogen synthase kinase-3 beta (GSK3B, Homo sapiens, UniProt P49841)

Structure (SMILES) | test | conditions | measurement | result
C1=C/COCc2cc(ccc2OCCN2CCCC2)Nc2nccc(n2)-c2cccc(c2)COC/1 | binding | 0.1 µM | remaining binding | 82%
Cc1cc(O)c(-c2ccc([C@@H](C)CN(C)C)cc2)c2c1[nH]c(=O)c1sccc12 | enzyme activity, inhibitor | 0.1 µM, lysate | inhibition | -0.958%
CC(=O)ON=C1C=CC(=C(C#N)c2ccccc2)C=C1 | enzyme activity, inhibitor, ADP detection | 2 µM | activity vs control | 88%
C[C@H]1CC[C@H](n2c3cnccc3c3cnc(Nc4ccc5c(n4)CCN(C(=O)CO)C5)nc32)CC1 | cell-free assay | 1 µM | remaining signal | 72%
CC#CC(=O)N1CCC[C@H]1c1nc(-c2ccc(C(=O)Nc3ccccn3)cc2)c2c(N)nccn12 | enzyme activity, inhibitor | 1 µM | inhibition | 0%
CCCCC(=O)Nc1ccc(-c2ccc3ncn(CCC)c(=O)c3c2)cn1 | binding, competition with immobilised ligand | 0.5 µM | remaining binding | 100%
CC(C)S(=O)(=O)c1ccc2nccc(Nc3ccc4sc(C5CCCC5)nc4c3)c2c1 | enzyme activity, inhibitor | 1 µM | activity vs control | 113%
COc1ccc2oc(-c3ccc4nc(N)oc4c3)c/c(=N\c3ccccc3NC(=O)CCN)c2c1 | binding | 1 µM | remaining binding | 106%
CN1CCN(C(=O)c2ccc(NC(=O)Nc3ccc(N(C)c4ccnc(Nc5ccc(CS(C)(=O)=O)cc5)n4)cc3)cc2)CC1 | binding | 1 µM | remaining binding | 95%
C=CC(=O)N1CCC([C@@H]2CCNc3c(C(N)=O)c(-c4ccc(Oc5ccccc5)cc4)nn32)CC1 | enzyme activity, inhibitor | 1 µM | inhibition | 16%
N#Cc1ccc(NC(=O)Nc2ccccc2)cc1 | cell-free assay, competition with immobilised ligand | 25 µM | remaining binding | 100%
